Reference: ChEMBL document CHEMBL4257448, “Deciphering the origins of molecular toxicity of combretastatin A4 and its glycoconjugates: interactions with major drug transporters and their safety profiles in vitro and in vivo” (Medchemcomm, 2017)
The source made the active and inactive calls. No cut-off for these calls is given here.

Key:
[1] = biological target: T1, Solute carrier organic anion transporter family member 1B3 (Homo sapiens, UniProt Q9NPD5); experiment: Inhibition of human OATP1B3 expressed in HEK293 cells assessed as FMTX uptake after 5 mins by fluorescence assay; format: cell-based; settings: for inhibition (INH): human, hek293, 5 min
T1 sequence (Q9NPD5 whole entry): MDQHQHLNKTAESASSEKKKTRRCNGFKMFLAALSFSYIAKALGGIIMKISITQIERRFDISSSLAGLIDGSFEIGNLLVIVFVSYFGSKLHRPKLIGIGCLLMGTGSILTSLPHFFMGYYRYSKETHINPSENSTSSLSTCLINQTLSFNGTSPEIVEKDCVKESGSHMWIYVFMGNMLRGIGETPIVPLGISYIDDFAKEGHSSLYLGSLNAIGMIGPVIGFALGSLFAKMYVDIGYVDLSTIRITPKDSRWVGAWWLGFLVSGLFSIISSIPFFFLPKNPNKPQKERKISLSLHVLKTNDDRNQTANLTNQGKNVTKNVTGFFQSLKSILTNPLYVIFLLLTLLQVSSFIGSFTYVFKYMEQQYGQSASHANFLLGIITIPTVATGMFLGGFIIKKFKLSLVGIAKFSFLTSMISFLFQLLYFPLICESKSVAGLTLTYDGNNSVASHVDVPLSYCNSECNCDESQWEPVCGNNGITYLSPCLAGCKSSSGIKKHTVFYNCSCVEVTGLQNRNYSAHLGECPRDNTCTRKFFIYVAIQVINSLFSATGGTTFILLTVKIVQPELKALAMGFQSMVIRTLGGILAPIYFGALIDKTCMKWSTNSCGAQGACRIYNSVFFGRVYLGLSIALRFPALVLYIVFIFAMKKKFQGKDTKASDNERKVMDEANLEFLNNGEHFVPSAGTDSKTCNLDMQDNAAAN
How it was run: (§1)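 Stably transfected HEK293 cells (human OAT1, OAT3, OCT1, OCT2, OATP1B3, OATP2B1) and mock cells were assayed 16 h after seeding in HEPES uptake buffer, pH 7.2, with fluorescent probe ± compound. Incubation was 5 min for OAT1/3 and OATPs, and 10 min for OCT1/2. Reference inhibitors were probenecid (OATs), quinine (OCTs) and rifampicin (OATPs). Uptake was stopped with ice-cold PBS and cells were lysed in Tris/Triton. Fluorescence was normalised to BCA protein; triplicates, repeated 2–3 times.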

[2] = biological target: T2, Solute carrier organic anion transporter family member 2B1 (Homo sapiens, UniProt O94956); experiment: Inhibition of human OATP2B1 expressed in HEK293 cells assessed as DBF uptake after 5 mins by fluorescence assay; format: cell-based; settings: for inhibition (INH): human, hek293, 5 min; how it was run: as §1
T2 sequence (O94956 whole entry): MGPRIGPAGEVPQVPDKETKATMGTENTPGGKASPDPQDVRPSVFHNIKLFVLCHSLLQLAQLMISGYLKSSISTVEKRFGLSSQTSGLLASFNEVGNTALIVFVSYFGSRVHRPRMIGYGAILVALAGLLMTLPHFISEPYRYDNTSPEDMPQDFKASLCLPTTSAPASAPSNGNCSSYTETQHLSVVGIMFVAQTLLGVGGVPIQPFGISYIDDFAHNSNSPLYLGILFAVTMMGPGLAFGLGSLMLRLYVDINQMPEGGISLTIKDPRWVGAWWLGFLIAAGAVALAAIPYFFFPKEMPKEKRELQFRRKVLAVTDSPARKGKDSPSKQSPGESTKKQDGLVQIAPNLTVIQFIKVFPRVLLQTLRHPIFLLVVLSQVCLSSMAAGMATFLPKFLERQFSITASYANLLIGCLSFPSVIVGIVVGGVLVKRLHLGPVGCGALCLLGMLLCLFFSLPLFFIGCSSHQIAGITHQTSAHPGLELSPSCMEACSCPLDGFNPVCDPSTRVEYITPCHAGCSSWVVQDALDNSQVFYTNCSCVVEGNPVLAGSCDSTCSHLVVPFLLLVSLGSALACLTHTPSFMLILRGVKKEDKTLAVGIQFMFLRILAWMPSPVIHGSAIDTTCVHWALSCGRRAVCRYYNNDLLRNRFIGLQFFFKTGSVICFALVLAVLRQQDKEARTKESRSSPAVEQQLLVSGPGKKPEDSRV

DU-145 = experiment: Cytotoxicity against human DU145 cells assessed as reduction in cell viability up to 20 uM after 24 hrs by MTT assay; format: functional, cell-based
How it was run: (§2)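 Cells were grown as adherent monolayers at 37 °C in 5% CO2: SKOV3 in advanced DMEM, DU145 and MB231 in RPMI-1640 with glutamine and 10% FBS. They were seeded at 2000–7500 cells/well, treated on day 1 for 24 h with drug in DMSO (final DMSO <0.1%), then given MTT at 0.83 mg mL−1 final overnight. After SDS/HCl lysis, A570 was read as percent of drug-free control; five replicate wells.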

[3] = biological target: T3, Solute carrier family 22 member 6 (Homo sapiens, UniProt Q4U2R8); experiment: Inhibition of human OAT1 expressed in HEK293 cells assessed as 6-CF uptake after 5 mins by fluorescence assay; format: cell-based; settings: for inhibition (INH): human, hek293, 5 min; how it was run: as §1
T3 sequence (Q4U2R8 whole entry): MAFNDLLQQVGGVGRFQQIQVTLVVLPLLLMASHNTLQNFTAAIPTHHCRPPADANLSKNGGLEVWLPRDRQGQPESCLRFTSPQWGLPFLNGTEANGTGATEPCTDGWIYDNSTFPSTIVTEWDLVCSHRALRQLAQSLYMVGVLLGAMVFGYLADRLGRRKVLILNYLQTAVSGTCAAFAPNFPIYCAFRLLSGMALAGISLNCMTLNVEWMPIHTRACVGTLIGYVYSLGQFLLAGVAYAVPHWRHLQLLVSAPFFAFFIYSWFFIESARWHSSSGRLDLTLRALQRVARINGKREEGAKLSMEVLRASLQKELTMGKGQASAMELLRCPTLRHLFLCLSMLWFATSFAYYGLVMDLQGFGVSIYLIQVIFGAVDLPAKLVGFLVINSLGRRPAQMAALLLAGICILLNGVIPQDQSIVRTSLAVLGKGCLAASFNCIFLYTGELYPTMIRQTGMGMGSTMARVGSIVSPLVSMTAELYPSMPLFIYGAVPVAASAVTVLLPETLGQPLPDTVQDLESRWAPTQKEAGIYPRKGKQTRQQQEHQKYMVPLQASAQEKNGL

[4] = Cytotoxicity against HEK293FT cells expressing GLUT1 assessed as reduction in cell viability up to 20 uM; format: cell-based; settings: human
SK-OV-3 = experiment: Cytotoxicity against human SKOV3 cells assessed as reduction in cell viability up to 20 uM after 24 hrs by MTT assay; format: functional, cell-based; how it was run: as §2

COc1ccc(/C=C\c2cc(OC)c(OC)c(OC)c2)cc1O[C@@H]1O[C@H](CO)[C@@H](O)[C@H](O)[C@H]1O
IC50 [1]: > 200 µM
inhibition (INH) [1]: Dose-dependent effect
IC50 [2]: > 200 µM
inhibition (INH) [2]: Dose-dependent effect
Activity (DU-145): Active
IC50 [3]: > 200 µM
inhibition (INH) [3]: Dose-dependent effect
Activity [4]: Toxic
Activity (SK-OV-3): Active

COc1ccc(/C=C\c2cc(OC)c(OC)c(OC)c2)cc1O [COMBRETASTATIN A4]
IC50 [1]: 195 µM
inhibition (INH) [1]: Dose-dependent effect
IC50 [2]: 12.3 µM
inhibition (INH) [2]: Dose-dependent effect
Activity (DU-145): Active
IC50 [3]: 41.4 µM
inhibition (INH) [3]: Dose-dependent effect
Activity [4]: Toxic
Activity (SK-OV-3): Active
